In ChEMBL document CHEMBL3600383, “A new polyoxygenated cyclohexene and a new megastigmane glycoside from Uvaria grandiflora” (Bioorg Med Chem Lett, 2015) one finds IC50 data, which are given here for three compounds.

Structures are written as SMILES.

What all share (format): functional, cell-based
Assay [1] concerns LNCaP. The assay can be described thus: Cytotoxic activity against human LNCAP cells assessed as inhibition of cell growth incubated for 48 hrs by SRB method. In outline:
(§1)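 Sulforhodamine B growth-inhibition assay run as part of a panel of nine human cancer cell lines. Potency is reported as IC50 in µM.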
For orientation: Sulforhodamine B stains cellular protein and so reports cell mass.

The nature of assay [2]: Cytotoxic activity against human MKN7 cells assessed as inhibition of cell growth incubated for 48 hrs by SRB method. The following applies: MKN-7, 48 h. Summed up: as §1
Assay [3] concerns SK-MEL-2. The assay is described as follows: Cytotoxic activity against human SK-MEL-2 cells assessed as inhibition of cell growth incubated for 48 hrs by SRB method. The conditions noted are these: SK-MEL-2, 48 h. In outline:
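Sulforhodamine B growth-inhibition assay, run in parallel across a panel of nine human cancer cell lines. Potency is reported as IC50 in µM.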

The subject of assay [4] is KB. The assay can be described thus: Cytotoxic activity against human KB cells assessed as inhibition of cell growth incubated for 48 hrs by SRB method. In outline:
as §1

The subject of assay [5] is HepG2. The assay can be described thus: Cytotoxic activity against human HepG2 cells assessed as inhibition of cell growth incubated for 48 hrs by SRB method. The conditions noted are these: HepG2, 48 h. In outline:
as §1

Assay [6] deals with SW480. The assay is described as follows: Cytotoxic activity against human SW480 cells assessed as inhibition of cell growth incubated for 48 hrs by SRB method. The following applies: SW480, 48 h. In outline: as §1
For assay [7], the system named is MDA-MB-231. The assay is described as follows: Cytotoxic activity against human MDA-MB-231 cells assessed as inhibition of cell growth incubated for 48 hrs by SRB method. The conditions noted are these: MDA-MB-231, 48 h. In outline:
as §1

Assay [8] has as its system Lu1. The assay can be described thus: Cytotoxic activity against human Lu1 cells assessed as inhibition of cell growth incubated for 48 hrs by SRB method. The conditions noted are these: Lu1, 48 h. In outline: as §1
In assay [9] the test system is HL-60. The assay is described as follows: Cytotoxic activity against human HL60 cells assessed as inhibition of cell growth incubated for 48 hrs by SRB method. The conditions noted are these: HL-60, 48 h. In outline: as §1

Turning to `O=C(OC[C@@]1(O)C(=O)C=C[C@@H](O)[C@@H]1O)c1ccccc1`, the IC50 (commonly the point on the concentration scale where inhibition reaches its midpoint) was 45.4 µM in [1]; 8.63 µM in [2]; 3.63 µM in assay [3]; 13.3 µM in assay [4]; 13.1 µM in [5]; 11.3 µM in assay [6]. The IC50 was found to be 64.1 µM in [7], 4.68 µM in assay [8] and 6.22 µM in assay [9].
As for `C[C@@H]1O[C@@H](O[C@H]2[C@H](O[C@H]3CO[C@@H](O[C@H]4CC[C@]5(C)[C@H]6CC[C@]78OC[C@@]9(CC[C@](C)(C=O)C[C@H]97)[C@H](O)C[C@@]8(C)[C@]6(C)CC[C@H]5C4(C)C)[C@H](O[C@@H]4O[C@H](CO)[C@@H](O)[C@H](O)[C@H]4O)[C@H]3O)O[C@H](CO)[C@@H](O)[C@@H]2O)[C@H](O)[C@H](O)[C@H]1O` [ARDISIACRISPIN B], the IC50 amounted to 9.7 µM in assay [1]; 1.27 µM in assay [2]; 1.6 µM in assay [4]; 1.53 µM in [5]; 1.24 µM in [6]; 11.8 µM in [7]. In addition, the IC50 in assay [8] is 1.41 µM; in [9], 22.6 µM.
Turning to `Cc1c2ccncc2c(C)c2c1[nH]c1ccccc12` [ELLIPTECINE], the IC50 in [1] is 3.21 µM; in assay [2], 3.82 µM; in [3] it was 1.14 µM; in assay [4], 3.98 µM; in [5], 3.5 µM; in assay [6], 3.17 µM. Further, the IC50 worked out at 3.21 µM in assay [7], 2.72 µM in assay [8] and 2.93 µM in assay [9].
